According to ChEMBL document CHEMBL3045289, “Molecular docking and three-dimensional quantitative structure-activity relationship studies on the binding modes of herbicidal 1-(substituted phenoxyacetoxy)alkylphosphonates to the E1 component of pyruvate dehydrogenase” (J Agric Food Chem, 2007):

System: Cucumis sativus
Assay: Herbicidal activity against Cucumis sativus (cucumber) seeds assessed as inhibition of cucumber root at 28 degC for 3 days with 10 hr of lighting and 14 h in the dark
Type: functional, organism-based
Method in brief: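 Compound dissolved in acetone with a drop of Tween 80, then diluted with water to the required concentrations. Five mL was applied to filter paper in Petri dishes, with 10 cucumber seeds pre-soaked in water for 6 h. Taproot length was read at 72 h as percent inhibition versus control. Three replicates at each of five or six concentrations; IC50 by log-probit regression.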

`COP(=O)(OC)C(C)OC(=O)COc1ccc(F)cc1` (stereo not drawn) was tested. Which IC50 did it give?
The IC50 was 1510 nM.

`COP(=O)(OC)C(OC(=O)COc1cccc(Cl)c1Cl)c1cccs1` (stereo not drawn) was tested. Which IC50 did it give?
The IC50 was 589000 nM.

Which IC50 does the source give for `COP(=O)(OC)C(OC(=O)COc1cccc(F)c1)C(Cl)(Cl)Cl` (stereo not drawn) here?
The IC50 was 83200 nM.

Which IC50 does the source give for `COP(=O)(OC)C(OC(=O)COc1ccc(F)cc1)C(Cl)(Cl)Cl` (stereo not drawn) here?
The IC50 was 1170 nM.

For `COP(=O)(O)C(OC(=O)COc1ccc(Cl)cc1Cl)c1ccc(F)cc1` (stereo not drawn), which IC50 is on record?
The IC50 was 776 nM.

For `COP(=O)(OC)C(OC(=O)COc1cc(C)ccc1Cl)c1ccco1` (stereo not drawn), which IC50 is on record?
Its IC50 is 87100 nM.

With `COP(=O)(O)C(OC(=O)COc1ccc(Cl)cc1Cl)c1ccc(C)cc1` (stereo not drawn) as the molecule, how does the IC50 read?
The IC50 was 1350 nM.

How did the IC50 turn out when `COP(=O)(OC)C(OC(=O)COc1cccc(F)c1)c1ccccc1` (stereo not drawn) was run?
Its IC50 is 112000 nM.

Which IC50 does the source give for `COP(=O)(OC)C(C)OC(=O)COc1cccc(F)c1` (stereo not drawn) here?
The IC50 was 112000 nM.

`COP(=O)(OC)C(OC(=O)COc1cccc(C(F)(F)F)c1)c1ccccc1Cl` (stereo not drawn) was tested. Which IC50 did it give?
Its IC50 is 7940 nM.

Which IC50 does the source give for `COP(=O)(OC)C(OC(=O)COc1ccc(Cl)c(C)c1)c1ccco1` (stereo not drawn) here?
Its IC50 is 3630 nM.

For `COP(=O)(OC)C(OC(=O)COc1ccc(F)cc1)c1cccs1` (stereo not drawn), which IC50 is on record?
The IC50 was 2630 nM.

With `COP(=O)(OC)C(OC(=O)COc1cccc(Cl)c1Cl)C(Cl)(Cl)Cl` (stereo not drawn) as the molecule, how does the IC50 read?
Its IC50 is 70800 nM.

With `COP(=O)(OC)C(OC(=O)COc1ccc(F)cc1)c1ccco1` (stereo not drawn) as the molecule, how does the IC50 read?
The IC50 was 1820 nM.

`COP(=O)(O)C(OC(=O)COc1ccc(Cl)cc1Cl)c1ccccn1` (stereo not drawn) was tested. Which IC50 did it give?
Its IC50 is 575 nM.

For `COP(=O)(OC)C(OC(=O)COc1cccc(F)c1)c1ccco1` (stereo not drawn), which IC50 is on record?
Its IC50 is 67600 nM.

For `COP(=O)(OC)C(OC(=O)COc1c(Cl)cccc1Cl)c1ccco1` (stereo not drawn), which IC50 is on record?
Its IC50 is 324000 nM.

How did the IC50 turn out when `COc1ccc(C(OC(=O)COc2ccc(Cl)cc2Cl)P(=O)(O)OC)cc1` (stereo not drawn) was run?
The IC50 was 955 nM.

For `COP(=O)(OC)C(OC(=O)COc1ccc(Cl)cc1C)c1cccs1` (stereo not drawn), which IC50 is on record?
The IC50 was 468 nM.

How did the IC50 turn out when `COP(=O)(O)C(OC(=O)COc1ccc(Cl)cc1Cl)c1ccco1` (stereo not drawn) was run?
Its IC50 is 447 nM.

With `COP(=O)(OC)C(OC(=O)COc1cccc(C(F)(F)F)c1)c1ccc(Cl)c(Cl)c1` (stereo not drawn) as the molecule, how does the IC50 read?
Its IC50 is 8320 nM.

Which IC50 does the source give for `COP(=O)(OC)C(OC(=O)COc1ccc(Cl)cc1C)c1ccco1` (stereo not drawn) here?
The IC50 was 3800 nM.

Which IC50 does the source give for `COP(=O)(OC)C(OC(=O)COc1ccc(F)cc1)c1ccccc1` (stereo not drawn) here?
The IC50 was 1510 nM.

`COP(=O)(OC)C(OC(=O)COc1ccc(Cl)cc1Cl)c1ccco1` (stereo not drawn) was tested. Which IC50 did it give?
The IC50 was 339 nM.

For `COP(=O)(OC)C(OC(=O)COc1c(Cl)cccc1Cl)c1cccs1` (stereo not drawn), which IC50 is on record?
Its IC50 is 178000 nM.

Which IC50 does the source give for `COP(=O)(OC)C(OC(=O)COc1cccc(Cl)c1Cl)c1ccco1` (stereo not drawn) here?
The IC50 was 447000 nM.

Which IC50 does the source give for `COP(=O)(O)C(OC(=O)COc1ccc(Cl)cc1Cl)c1ccc(Cl)cc1` (stereo not drawn) here?
Its IC50 is 1320 nM.

Which IC50 does the source give for `COP(=O)(OC)C(OC(=O)COc1ccc(Cl)cc1Cl)c1cccs1` (stereo not drawn) here?
Its IC50 is 282 nM.

`COP(=O)(OC)C(OC(=O)COc1cccc(F)c1)c1cccs1` (stereo not drawn) was tested. Which IC50 did it give?
Its IC50 is 126000 nM.

With `COP(=O)(O)C(OC(=O)COc1ccc(Cl)cc1Cl)c1ccc(Cl)cc1Cl` (stereo not drawn) as the molecule, how does the IC50 read?
The IC50 was 1020 nM.

For `COP(=O)(OC)C(OC(=O)COc1ccc(Cl)cc1)c1ccco1` (stereo not drawn), which IC50 is on record?
Its IC50 is 646 nM.

Which IC50 does the source give for `COP(=O)(OC)C(C)OC(=O)COc1ccc(Cl)cc1C` (stereo not drawn) here?
Its IC50 is 437 nM.

For `COP(=O)(OC)C(OC(=O)COc1cccc(C(F)(F)F)c1)c1cccc(Cl)c1` (stereo not drawn), which IC50 is on record?
The IC50 was 14500 nM.

`COP(=O)(O)C(OC(=O)COc1ccc(Cl)cc1Cl)c1ccccc1Cl` (stereo not drawn) was tested. Which IC50 did it give?
Its IC50 is 912 nM.

With `COP(=O)(OC)C(OC(=O)COc1cc(C)ccc1Cl)c1cccs1` (stereo not drawn) as the molecule, how does the IC50 read?
The IC50 was 51300 nM.

With `COP(=O)(O)C(OC(=O)COc1ccc(Cl)cc1Cl)c1ccc(Cl)c(Cl)c1` (stereo not drawn) as the molecule, how does the IC50 read?
Its IC50 is 891 nM.

For `COP(=O)(OC)C(OC(=O)COc1ccc(Cl)cc1C)C(Cl)(Cl)Cl` (stereo not drawn), which IC50 is on record?
Its IC50 is 398 nM.

With `COP(=O)(OC)C(OC(=O)COc1cccc(Cl)c1Cl)c1ccccc1` (stereo not drawn) as the molecule, how does the IC50 read?
Its IC50 is 229000 nM.

For `COP(=O)(OC)C(OC(=O)COc1c(Cl)cccc1Cl)c1ccccc1` (stereo not drawn), which IC50 is on record?
The IC50 was 85100 nM.

How did the IC50 turn out when `COP(=O)(OC)C(OC(=O)COc1cccc(C(F)(F)F)c1)c1ccc(Cl)cc1` (stereo not drawn) was run?
Its IC50 is 6920 nM.

`COP(=O)(OC)C(OC(=O)COc1cc(C)ccc1Cl)c1ccccc1` (stereo not drawn) was tested. Which IC50 did it give?
Its IC50 is 72400 nM.

Which IC50 does the source give for `COP(=O)(OC)C(OC(=O)COc1ccc(Cl)cc1C)c1ccccc1` (stereo not drawn) here?
Its IC50 is 355 nM.

Which IC50 does the source give for `COP(=O)(OC)C(OC(=O)COc1c(Cl)cccc1Cl)C(Cl)(Cl)Cl` (stereo not drawn) here?
Its IC50 is 115000 nM.

Which IC50 does the source give for `COP(=O)(OC)C(C)OC(=O)COc1ccc(Cl)cc1` (stereo not drawn) here?
The IC50 was 427 nM.

`COP(=O)(OC)C(OC(=O)COc1cccc(C(F)(F)F)c1)c1ccc(C)cc1` (stereo not drawn) was tested. Which IC50 did it give?
Its IC50 is 7410 nM.

`COP(=O)(OC)C(OC(=O)COc1ccc(Cl)c(C)c1)c1ccccc1` (stereo not drawn) was tested. Which IC50 did it give?
Its IC50 is 2570 nM.

With `COP(=O)(OC)C(C)OC(=O)COc1cccc(Cl)c1Cl` (stereo not drawn) as the molecule, how does the IC50 read?
The IC50 was 209000 nM.

Which IC50 does the source give for `COP(=O)(OC)C(OC(=O)COc1ccc(Cl)cc1)c1cccs1` (stereo not drawn) here?
The IC50 was 575 nM.

For `COP(=O)(OC)C(C)OC(=O)COc1cc(C)ccc1Cl` (stereo not drawn), which IC50 is on record?
Its IC50 is 49000 nM.

`COP(=O)(OC)C(OC(=O)COc1ccc(Cl)c(C)c1)C(Cl)(Cl)Cl` (stereo not drawn) was tested. Which IC50 did it give?
Its IC50 is 3470 nM.

For `COP(=O)(OC)C(OC(=O)COc1ccc(Cl)cc1)C(Cl)(Cl)Cl` (stereo not drawn), which IC50 is on record?
The IC50 was 724 nM.

`COP(=O)(OC)C(OC(=O)COc1ccc(Cl)cc1)c1ccccc1` (stereo not drawn) was tested. Which IC50 did it give?
Its IC50 is 427 nM.

How did the IC50 turn out when `COP(=O)(OC)C(C)OC(=O)COc1c(Cl)cccc1Cl` (stereo not drawn) was run?
Its IC50 is 100000 nM.

For `COP(=O)(OC)C(OC(=O)COc1cc(C)ccc1Cl)C(Cl)(Cl)Cl` (stereo not drawn), which IC50 is on record?
Its IC50 is 75900 nM.

How did the IC50 turn out when `COP(=O)(O)C(OC(=O)COc1ccc(Cl)cc1Cl)c1ccccc1` (stereo not drawn) was run?
The IC50 was 955 nM.

With `COP(=O)(OC)C(OC(=O)COc1ccc(Cl)c(C)c1)c1cccs1` (stereo not drawn) as the molecule, how does the IC50 read?
The IC50 was 2340 nM.

How did the IC50 turn out when `COP(=O)(OC)C(C)OC(=O)COc1ccc(Cl)c(C)c1` (stereo not drawn) was run?
Its IC50 is 2950 nM.

`COP(=O)(O)C(OC(=O)COc1ccc(Cl)cc1Cl)c1cccc([N+](=O)[O-])c1` (stereo not drawn) was tested. Which IC50 did it give?
The IC50 was 1230 nM.
